System: MS2 coat protein
Experiment: apparent Kd, MS2 coat protein; higher = weaker binding; RNA-MaP array
Method in brief: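 For each design, the apparent Kd is the median of binding-curve fits across its clusters. Designs measured on fewer than 10 clusters were dropped. The RNAs were transcribed from sequenced DNA templates on an Illumina sequencing chip and incubated at room temperature, with or without input ligand, with fluorescently labeled MS2 coat protein at 1.5 nM to 3 μM.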

[1] = designed as: OFF switch for flavin mononucleotide, no ligand
[2] = ligand present: flavin mononucleotide, designed as: OFF switch for flavin mononucleotide
[3] = designed as: ON switch for theophylline, no ligand
[4] = ligand present: theophylline, designed as: ON switch for theophylline
[5] = designed as: ON switch for flavin mononucleotide, no ligand
[6] = ligand present: flavin mononucleotide, designed as: ON switch for flavin mononucleotide

Sequence	apparent Kd [1] [nM]	apparent Kd [2] [nM]	apparent Kd [5] [nM]	apparent Kd [6] [nM]	also measured
GAGGUAACGUAGAAGGCGAGGGCAAUACCUGUUCGAGGAUAUACUAUUAGACAUGAGGAUCACCCAUGUGGAGAUUGAUCGUCA	241	339	–	–	–
GAUCCACAUGAGGAUCACCCAUGUGAGGAUACCAGUACCAGAUCCUACCCUUGGCAGCCUAACCUUCAUUCAACACGAAUAAGAA	–	–	–	–	apparent Kd [3]: 12.4 nM; apparent Kd [4]: 14.3 nM
GAUGUCAAACAGAAGGAAGACUUGUACAAGGACUUAGGAUAUGUACAUGAGGAUCACCCAUGUGACUAAUGCGGGCCAUAUGAC	15.1	16.9	–	–	–
GCAAAGAAAGCAGUGUAAACAUGAGGAUCACCCAUGUGAUGGAGAAGGUAUAGGCUGGUCGUAUAUAAGGAUAUCCUAAGCAAA	–	–	18.6	17.6	–
GCAAAUGCUGAGAAGGUGAUGAAUAACUCCUCGAUGUAACUUGACAUGAGGAUCACCCAUGUCAUCAAGGAUAUCAAAGUGAAC	9.54	16.2	–	–	–
GCAACAUGUUCAGGAUAUACGCUACAAACUCGUGUAGAAGGGAAGGAUACAAUUACAUGAGGAUCACCCAUGUGUUAUCCGAUU	–	–	23.7	20.8	–
GCACCUAGGUCAGGAUAUCAAAAUGUCAUACAUGAGGAUCACCCAUGUGUCGUUAAGUAACACUGUGAGAAGGGACAACUUGAA	10.3	8.82	–	–	–
GCACGGCUAGAGAAGGGAAGGUGGAAGAGAUGUGAGGGACAUGAGGAUCACCCAUGUCUUACGAUUCAGGAUAUCUGAGAGGCU	10.2	10.3	–	–	–
GCGACAUGAGGAUCACCCAUGUGCCUCGUGUUAUUCUCUUUAAGAAGGAACGGGUAGCUCUAUUGUUAGGAUAUUAAUGGAAUU	689	724	–	–	–
GCGACUCUCGUGAAGCGACAUGAGGAUCACCCAUGUAACACUAGAAGGAGGCACGAUACGAUGUCCUAGGAUAUAGACACGGCU	27.8	26.4	–	–	–
GCUACACAUGAGGAUCACCCAUGUCAGGUCACUGAAGGAUAUAUUACUUAAUCCUGGGUCAUAGAAGGUCAAUUGC	–	–	31.4	21.9	–
GCUGCUCAUCAAAACUGGACAUGAGGAUCACCCAUGUCUUUGCAGGAUAUUGAUCGUCAGUACAUCAAGAAGGGCACGCGGCAA	–	–	12.9	9.89	–
GCUUGCUCAGAGGAUAUAGUUUCAACCACUCUACUAGAAGGCUGUACAUGAGGAUCACCCAUGUCCUUAAUCUC	22.6	23.7	–	–	–
GGAAAGUCUGAGAAGGGAUGAAGACAUGAGGAUCACCCAUGUGAAGGCCACUGGCUCCACAAGUAUCAGGAUAUCAGCAUAGCG	–	–	36.3	20.6	–
GGAAGGACAGUUGAUACCAGUUUCAAAGGCGGUAAUCACUACAUGAGGAUCACCCAUGUCAACCCUUGGCAGCAAUAGACCGUGG	–	–	–	–	apparent Kd (designed as: OFF switch for theophylline, no ligand): 18.8 nM; apparent Kd (ligand present: theophylline, designed as: OFF switch for theophylline): 24 nM
GGAAUGUGAGGAUAUAGGUGACCAAUACAAAACACAAAGAUCUAGAAGGCACAUGAGGAUCACCCAUGUAUACG	19.9	17.9	–	–	–
GGACACGAAGGAUAUACCCAAUGCCUGAGAAAACUCAUGGGACAUGAGGAUCACCCAUGUAGAAGGUCGUUAAA	558	416	–	–	–
GGACAUGAGGAUCACCCAUGUGGGAUCCACUACGGUCACGCUAGAAGGGAUGUGGGUGGCCGAUAUCAGGAUAUAGCAGUUUAG	381	189	–	–	–
GGACGGUGGUGAGGAUAUUGUCACAUGAGGAUCACCCAUGUCGUCUGGGAGCGGACUCCUCGGUCCAAGAAGGCACGACCAGCC	246	431	–	–	–
GGAUUUGAUCCAGGAUAUUAACAAUCCUCAGAUCAAAAUACAUGAGGAUCACCCAUGUACUCAAAUAAGAAGGGGAUGGCGGCC	25.7	20.5	–	–	–
GGCGUCCAAUUGCAGGAUAUCGGCCGAACAACAUGAGGAUCACCCAUGUCUUGCCACAAUCAUGCCGAGAAGGGCAGAAGAACGUG	–	–	21	10.1	–

Sequence	apparent Kd [1] [nM]	apparent Kd [2] [nM]	apparent Kd [5] [nM]	apparent Kd [6] [nM]	also measured
GGGAGAAAUGGAGGAUAUAUUAAAGCACAGCUGACAUGAGGAUCACCCAUGUGAAUUAAAGAUGCAUAGAAGGCCAAACUACAA	–	–	17.3	11.8	–
GGGCAACAUGAGGAUCACCCAUGUCGUCAUGGGUUCAAUCGGAGAAGGAACGGAGUGAUAUCCAGUUAGGAUAUCCGCUACACU	44.6	44	–	–	–
GGGCCCUUCUCAUAGGAUAUACUUUAUACCACAUGAGGAUCACCCAUGUAAACAUAAUUAAGAAAGUAGAAGGAUGACGAAAAUCG	–	–	10.4	8.98	–
GGUACUCUGUACUAACAUGAGGAUCACCCAUGUAGGCAAACUCAGGAUAUAUUGAACACACCUAGAUAGAAGGGAGUUCGUGAU	–	–	11.2	9.66	–
GGUUUACAUGAGGAUCACCCAUGUCCUGACAUGAGUUAGAAACAGGAUAUGGCGCAAGAAAAUGUCCAGAAGGGUUCAUAGCAA	–	–	238	70.2	–
GUACCACUCAAGAAGGACCUAGUUCACUAACCUGUGACAUGAGGAUCACCCAUGUGGCUAUUGCGGUAGGAUAUUGAAGACCGG	–	–	157	69.1	–
GUCAUGUUAGGAUAUACACGUACCCGCCGACAGCCAGCAAUGUAGAAGGAACAUGAGGAUCACCCAUGUCGUGG	15.2	31.5	–	–	–
GUCGGCUCAGUGUAGGAUAUGUCAAAGGUCACAUGAGGAUCACCCAUGUCUCGACGCAAAUUAGGACAGAAGGACAGCCAAAGCAU	–	–	7.57	4.97	–
GUCGUCACAGGAUAUACAUGAGGAUCACCCAUGUUCCCGUGUAAAUGGGUUGUGUUAGGUAGAAGGGUGCACGC	17.4	27.8	–	–	–
GUGCAAAACCAGAAGGGACAUUAAAGGGUAAAGUCAGGAUAUGGCACAUGAGGAUCACCCAUGUAGACUAGACGCGUUAUUUUC	–	–	9.99	9.11	–
GUUCGGCGAGGAUAUCUGCUACAGUACAUGAGGAUCACCCAUGUGGGUUAUGUCCGGUCCAGAGAAGGCGCUGCCA	33.4	47.9	–	–	–
GUUGACGAGUCAGGAUAUGAUUAGUGGGAGAAACAGCAACUCACAUGAGGAUCACCCAUGUAUGUUCAGAAGGGACGCCGAUCA	63.9	183	–	–	–
GUUGGACAUGAGGAUCACCCAUGUGAAUUGUUUUCCACGUACUAGGAUAUCGCGGGACAAACCAUCGAGAAGGAGUCGACCUAA	14.4	12.2	–	–	–
UAAAUACAUGAGGAUCACCCAUGUUUGGAUACCAGAUAUGACAUUAUCCCUUGGCAGCCAUUCGUUCCAAAUGCUAUUGUGAAGG	–	–	–	–	apparent Kd [3]: 22.5 nM; apparent Kd [4]: 31 nM
UAACCCGUGUAGAAGGCAAGCUCCGCGCUGGUCGUCAUCACAUGAGGAUCACCCAUGUGGAAGAUUGAGGAUAUACGCGCGAUG	5.45	7.53	–	–	–
UAACUCAAGUAACAGGAUAUGAGUGCGGAUACAUGAGGAUCACCCAUGUUGACGAUAACCGGACAACAGAAGGGUACCUAACUUGG	–	–	33.5	22.2	–
UACGAGUAAGGAUAUACACUGACCCAAAGAGUACAGAAAAUGUAGAAGGUACAUGAGGAUCACCCAUGUAGGUG	85.2	94.3	–	–	–
UAGAAUACAGGAUAUACAGCGAGAAAUCAUAUAAUAUACACACAUGAGGAUCACCCAUGUAGAAGGGAAUAAGG	24.9	24	–	–	–
UAGAGCCAGUCGGCCGCCACUCUCCAUAUGUGAGCCUUUAAGUUCUACAUGAGGAUCACCCAUGUGAGGACCGGGACCGAAUCUA	–	–	–	–	apparent Kd (designed as: OFF switch for tryptophan, no ligand): 60.3 nM; apparent Kd (ligand present: tryptophan, designed as: OFF switch for tryptophan): 80.7 nM
UAGCGGACUGUGAGGAUAUAGCAAAUUCAACAAUUCUAGAAGGCACAUGAGGAUCACCCAUGUAGAGUGAUUAA	38.5	70.7	–	–	–

— the EternaBench riboswitch data
